The record followed here is ChEMBL document CHEMBL4190245, “Caffeic Acid Phenethyl Ester from the Twigs of Cinnamomum cassia Inhibits Malignant Cell Transformation by Inducing c-Fos Degradation” (J Nat Prod, 2017).

The species entered for data set [1] is Mus musculus. Put plainly: Inhibition of EGF-induced c-fos mRNA expression in mouse JB6 P+ cells at 0.5 to 1 uM preincubated for 1 hr followed by EGF stimulation and measured after 15 mins by real-time PCR method. Type of data set: functional, cell-based. A digest of the protocol:
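Compound given 1 h before EGF (10 ng/mL); total RNA extracted 15 min later, reverse-transcribed and c-fos quantified by SYBR Green real-time PCR (95 °C 10 min, then 40 cycles of 95 °C 15 s and 59 °C 1 min); n = 3.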
(In general: Quantitative PCR measures a nucleic acid by following its amplification.)

The species entered for data set [2] is Mus musculus. Put plainly: Induction of proteasome-mediated c-fos degradation in EGF-stimulated mouse JB6 P+ cells assessed as reduction in total c-fos protein level at 0.5 to 1 uM preincubated for 1 hr followed by EGF stimulation and measured after 15 mins by Western blot method. A digest of the protocol: (§1)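 JB6 P+ cells were serum-starved 24 h, pretreated 1 h with compound (0.5 and 1 μM), then stimulated with EGF (10 ng/mL) and harvested after 15 min. Lysates (10−60 μg protein) were run on SDS-PAGE and immunoblotted for phospho or total proteins, with chemiluminescent detection.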

For data set [3], the species on record is Mus musculus. Put plainly: Induction of proteasome-mediated c-fos degradation in EGF-stimulated mouse JB6 P+ cells assessed as reduction in c-fos activity at 0.25 to 1 uM preincubated for 1 hr followed by EGF stimulation. A digest of the protocol: (§2)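 The TransAM AP-1 family ELISA was run on cell extracts: wells coated with AP-1 binding oligonucleotide, probed with a c-Fos or p-c-Jun specific primary antibody, then an HRP secondary, and absorbance read at 450 nm; n = 3.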

For data set [4], the species on record is Mus musculus. Put plainly: Inhibition of RSK phosphorylation at T359/S363 residue in EGF-stimulated mouse JB6 P+ cells at 0.5 to 1 uM preincubated for 1 hr followed by EGF stimulation and measured after 15 mins by Western blot method. A digest of the protocol: as §1
The species entered for data set [5] is Mus musculus. The experiment in a line: Induction of proteasome-mediated c-fos degradation in EGF-stimulated mouse JB6 P+ cells assessed as inhibition of c-fos phosphorylation at S32 residue at 0.5 to 1 uM preincubated for 1 hr followed by EGF stimulation and measured after 15 mins by Western blot method. A digest of the protocol: as §1
Data set [6] is described as follows: Cytotoxicity against mouse JB6 P+ cells up to 10 uM after 24 to 48 hrs by CellTiter96 AQueous one solution assay. Type of data set: cell-based. In short, it runs like this: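 JB6 P+ cells seeded, incubated overnight, then switched to 0.1% FBS MEM and compound added; viability read by MTS reagent at 24 and 48 h; triplicate samples, means ± standard deviation.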

For data set [7], the species on record is Mus musculus. The experiment in a line: Induction of proteasome-mediated c-fos degradation in EGF-stimulated mouse JB6 P+ cells assessed as reduction in c-fos protein level at 1 uM preincubated for 1 hr followed by EGF stimulation for 15 mins in presence of 10 uM proteasome inhibitor MG132 by Western blot method. In short, it runs like this:
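Cells serum-starved 24 h, pretreated with MG132 (10 μM) plus compound (0.5 and 1 μM), collected 15 min after EGF (10 ng/mL); lysates immunoblotted for c-Fos.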
A general note: Immunoblotting shows a protein as a band on a membrane.

The species named for data set [8] is Mus musculus. Put plainly: Inhibition of ERK phosphorylation at T202/Y204 residue in EGF-stimulated mouse JB6 P+ cells at 0.5 to 1 uM preincubated for 1 hr followed by EGF stimulation and measured after 15 mins by Western blot method. A digest of the protocol: as §1
Data set [9] addresses Transcription factor Jun (Mus musculus) (UniProt P05627). The experiment in a line: Effect on phosphorylated c-jun in EGF-stimulated mouse JB6 P+ cells at 0.25 to 1 uM preincubated for 1 hr followed by EGF stimulation. In short, it runs like this:
as §2

Data set [10] is filed under the species Mus musculus. The experiment in a line: Inhibition of EGF-induced cell cycle progression in mouse epidermal JB6 P+ cells assessed as accumulation at G1 phase at 0.25 to 1 uM preincubated for 1 hr followed by EGF challenge measured after 24 hrs by propidium iodide staining-based FACS analysis. Type of data set: functional. A digest of the protocol:
(§3)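 Seeded at 1.5 × 10^5 cells per 60 mm dish, starved 24 h in 0.1% FBS MEM, pretreated 1 h with compound, then EGF (10 ng/mL) for 24 h; cells fixed in cold 70% ethanol overnight, stained with RNase A and propidium iodide for 30 min at room temperature, analysed by flow cytometry; n = 3.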

For data set [11], the species on record is Mus musculus. The experiment in a line: Inhibition of EGF-induced mouse JB6 P+ cells transformation after 12 days by microscopy based soft agar assay. Type of data set: functional. In short, it runs like this: (§4)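 Soft agar: 8 × 10^3 cells/mL in 0.3% BME top agar with 10% FBS, compound and EGF or TPA, layered over 0.5% agar in BME with 10% FBS and the same additions; kept 1 to 2 weeks at 37 °C in 5% CO2, colonies counted by microscope; triplicate means ± SD.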

The species entered for data set [12] is Mus musculus. The experiment in a line: Inhibition of EGF-induced cell cycle progression in mouse epidermal JB6 P+ cells assessed as reduction in accumulation at G2/M phase at 0.25 to 1 uM preincubated for 1 hr followed by EGF challenge and measured after 24 hrs by propidium iodide staining-based FACS analysis. The class given is functional. In short, it runs like this: as §3
(A flow cytometer gives signals particle by particle.)

The species entered for data set [13] is Mus musculus. Put plainly: Inhibition of TPA-induced mouse JB6 P+ cells transformation after 14 days by microscopy based soft agar assay. Type of data set: functional. In short, it runs like this: as §4
For data set [14], the species on record is Mus musculus. The experiment in a line: Induction of proteasome-mediated c-fos degradation in EGF-stimulated mouse JB6 P+ cells assessed as reduction in c-fos protein level at 1 uM preincubated for 1 hr followed by EGF stimulation for 15 mins by Western blot method. A digest of the protocol:
as §1

For data set [15], the species on record is Mus musculus. Put plainly: Inhibition of CREB phosphorylation at S133 residue in EGF-stimulated mouse JB6 P+ cells at 0.5 to 1 uM preincubated for 1 hr followed by EGF stimulation and measured after 15 mins by Western blot method. In short, it runs like this:
as §1

The species entered for data set [16] is Mus musculus. Put plainly: Induction of proteasome-mediated c-fos degradation (unknown origin) expressed in TPA-stimulated mouse JB6 P+ cells co-expressing AP1-lucifearse assessed as inhibition of AP-1 activation preincubated for 1 hr followed by TPA stimulation for 4 hrs by luciferase reporter gene assay. Type of data set: cell-based. A digest of the protocol: (§5)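 JB6 P+ cells stably carrying an AP-1 luciferase reporter (kept in 5% FBS MEM with 200 μg/mL G418) were starved 24 h in 0.1% FBS MEM, given compound 1 h before EGF (10 ng/mL) or TPA (20 ng/mL), lysed in phosphate/Triton buffer pH 7.8 and read for firefly luciferase; n = 3.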

For data set [17], the species on record is Mus musculus. The experiment in a line: Induction of proteasome-mediated c-fos degradation (unknown origin) expressed in EGF-stimulated mouse JB6 P+ cells co-expressing AP1-lucifearse assessed as inhibition of AP-1 activation preincubated for 1 hr followed by EGF stimulation for 4 hrs by luciferase reporter gene assay. Type of data set: cell-based. In short, it runs like this: as §5

The species named for data set [18] is Mus musculus. The experiment in a line: Inhibition of TPA-induced mouse JB6 P+ cells transformation at 0.25 to 2 uM after 14 days by microscopy based soft agar assay. Type of data set: functional. A digest of the protocol:
as §4

For data set [19], the species on record is Mus musculus. The experiment in a line: Inhibition of EGF-induced mouse JB6 P+ cells transformation at 0.25 to 2 uM after 12 days by microscopy based soft agar assay. The class given is functional. A digest of the protocol:
as §4

The species entered for data set [20] is Mus musculus. The experiment in a line: Inhibition of EGF-induced cell cycle progression in mouse epidermal JB6 P+ cells assessed as reduction in accumulation at G2/M phase at 0.5 to 1 uM preincubated for 1 hr followed by EGF challenge and measured after 24 hrs by propidium iodide staining-based FACS analysis. Type of data set: functional. A digest of the protocol: as §3

The species entered for data set [21] is Mus musculus. Put plainly: Inhibition of EGF-induced cell cycle progression in mouse epidermal JB6 P+ cells assessed as accumulation at G1 phase at 0.5 to 1 uM preincubated for 1 hr followed by EGF challenge measured after 24 hrs by propidium iodide staining-based FACS analysis. The class given is functional. In short, it runs like this: as §3

Activity calls are given as the source filed them. The calls are words filed in the database; no cut-off is given here.

Sequence of Transcription factor Jun (Mus musculus) (P05627 whole entry): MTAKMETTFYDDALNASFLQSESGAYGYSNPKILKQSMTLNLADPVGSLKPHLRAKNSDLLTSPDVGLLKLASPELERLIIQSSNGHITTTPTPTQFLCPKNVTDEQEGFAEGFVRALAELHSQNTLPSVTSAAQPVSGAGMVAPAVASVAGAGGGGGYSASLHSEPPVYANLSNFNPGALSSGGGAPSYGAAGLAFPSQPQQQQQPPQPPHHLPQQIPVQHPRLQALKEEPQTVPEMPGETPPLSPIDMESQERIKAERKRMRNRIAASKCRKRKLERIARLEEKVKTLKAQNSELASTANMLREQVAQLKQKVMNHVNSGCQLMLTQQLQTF

`O=C(/C=C/c1ccc(O)c(O)c1)OCCc1ccccc1` [CAFFEIC ACID PHENETHYL ESTER]: the inhibition entry in the data set filed under Mus musculus [1], in the data set filed under Mus musculus [4], in the data set listed under Mus musculus [8] and in the data set listed under Mus musculus [15] was “inactive” in each case. Besides, the result in the data set listed under Mus musculus [2], in the data set listed under Mus musculus [3], in the data set listed under Mus musculus [5] and in the data set listed under Mus musculus [14] was Active. Moreover, the Activity entry in data set [6] was “Non-Toxic”. Moreover, the outcome (in the data set listed under Mus musculus [7]; in data set [9]) was inactive. In addition, the inhibition entry in the data set listed under Mus musculus [10] and in the data set listed under Mus musculus [12] was “Active” in each case. Also, the inhibition result in the data set listed under Mus musculus [11] and in the data set listed under Mus musculus [13] was “Dose-dependent effect” each time.

For `O=C(O)/C=C/c1ccc(O)c(O)c1` [CAFFEIC ACID], the outcome in the data set filed under Mus musculus [2], in the data set filed under Mus musculus [16], in the data set filed under Mus musculus [5] and in the data set filed under Mus musculus [17] was inactive. In data set [6], the Activity entry was “Non-Toxic”. Also, the inhibition result in the data set listed under Mus musculus [18], in the data set filed under Mus musculus [19], in the data set listed under Mus musculus [20] and in the data set filed under Mus musculus [21] was “inactive” in each case.
